Reference: ChEMBL document CHEMBL1140952 (J Med Chem, 2009)
Values after ≈ are worked out from the molar mass of the structure shown.

Columns and labels:
[1] = Antiproliferative activity against Met-dependent human GTL16 cells after 72 hrs by MTS assay; type: functional, cell-based; conditions: GTL 16, 72 h
[2] = biological target: T1, Hepatocyte growth factor receptor (Homo sapiens, UniProt P08581); experiment: Inhibition of MET
[3] = Half life in Beagle dog at 1 mg/kg, iv; type: ADME, organism-based, Canis lupus familiaris; parameters: dose 1 mg/kg, route intravenous; conditions: in vivo
Procedure, shortened: (§1)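 In-life PK: single iv and oral doses given in 70% PEG400-30% water, orally as a solution formulation. Mouse values are averages of six animals and rat values of three. Dog values are averages of two or three animals per route. Plasma Cmax, Tmax, AUC0-24h, iv t1/2, Cl, Vss and oral bioavailability were derived.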

[4] = biological target: Platelet-derived growth factor receptor beta (Homo sapiens, UniProt P09619); experiment: Inhibition of PDGFRbeta by cellular proliferation assay
[5] = biological target: High affinity nerve growth factor receptor (Homo sapiens, UniProt P04629); experiment: Inhibition of TrkA
[6] = Half life in BALB/c mouse at 5 mg/kg, iv; type: ADME, organism-based; parameters: dose 5 mg/kg, route intravenous; conditions: in vivo; procedure, shortened: as §1
[7] = biological target: Inhibitor of NF-kappa-B kinase alpha/beta (Homo sapiens, UniProt O14920+O15111); experiment: Inhibition of IKK1/2
[8] = biological target: Proto-oncogene tyrosine-protein kinase Src (Homo sapiens, UniProt P12931); experiment: Inhibition of Src by Ambit binding assay
Sequence of Proto-oncogene tyrosine-protein kinase Src (P12931 2-536 limits assumed): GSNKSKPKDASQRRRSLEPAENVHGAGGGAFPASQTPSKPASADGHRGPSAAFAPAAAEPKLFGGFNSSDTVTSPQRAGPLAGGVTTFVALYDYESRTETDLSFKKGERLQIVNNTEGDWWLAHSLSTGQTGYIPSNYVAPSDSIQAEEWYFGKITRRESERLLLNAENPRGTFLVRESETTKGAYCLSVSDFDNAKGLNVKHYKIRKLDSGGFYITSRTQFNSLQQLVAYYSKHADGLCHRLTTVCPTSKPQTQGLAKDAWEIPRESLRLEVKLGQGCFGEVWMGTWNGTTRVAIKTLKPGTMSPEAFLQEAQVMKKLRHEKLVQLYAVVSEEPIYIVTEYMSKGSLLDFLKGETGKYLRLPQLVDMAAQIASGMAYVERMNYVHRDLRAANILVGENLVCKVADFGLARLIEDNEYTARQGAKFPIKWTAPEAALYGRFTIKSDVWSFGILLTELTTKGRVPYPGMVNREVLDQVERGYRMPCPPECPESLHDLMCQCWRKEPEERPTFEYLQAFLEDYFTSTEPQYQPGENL

[9] = biological target: Tyrosine-protein kinase Blk (Homo sapiens, UniProt P51451); experiment: Inhibition of Blk by Ambit binding assay
[10] = Antitumor activity in human GTL16 cells xenografted athymic mouse at 50 mg/kg, po administered once daily for 14 days; type: functional; conditions: GTL 16, 336 h, read-out: TGI
[11] = biological target: Serine/threonine-protein kinase PLK1 (Homo sapiens, UniProt P53350); experiment: Inhibition of plk1/3
[12] = Inhibition of CDK2E
[13] = Antitumor activity in human GTL16 cells xenografted athymic mouse at 6.25 mg/kg, po administered once daily for 14 days; type: functional; conditions: GTL 16, 336 h, read-out: TGI
[14] = biological target: Tyrosine-protein kinase receptor TYRO3 (Homo sapiens, UniProt Q06418); experiment: Inhibition of Tyro3
Sequence of Tyrosine-protein kinase receptor TYRO3 (Q06418 whole entry): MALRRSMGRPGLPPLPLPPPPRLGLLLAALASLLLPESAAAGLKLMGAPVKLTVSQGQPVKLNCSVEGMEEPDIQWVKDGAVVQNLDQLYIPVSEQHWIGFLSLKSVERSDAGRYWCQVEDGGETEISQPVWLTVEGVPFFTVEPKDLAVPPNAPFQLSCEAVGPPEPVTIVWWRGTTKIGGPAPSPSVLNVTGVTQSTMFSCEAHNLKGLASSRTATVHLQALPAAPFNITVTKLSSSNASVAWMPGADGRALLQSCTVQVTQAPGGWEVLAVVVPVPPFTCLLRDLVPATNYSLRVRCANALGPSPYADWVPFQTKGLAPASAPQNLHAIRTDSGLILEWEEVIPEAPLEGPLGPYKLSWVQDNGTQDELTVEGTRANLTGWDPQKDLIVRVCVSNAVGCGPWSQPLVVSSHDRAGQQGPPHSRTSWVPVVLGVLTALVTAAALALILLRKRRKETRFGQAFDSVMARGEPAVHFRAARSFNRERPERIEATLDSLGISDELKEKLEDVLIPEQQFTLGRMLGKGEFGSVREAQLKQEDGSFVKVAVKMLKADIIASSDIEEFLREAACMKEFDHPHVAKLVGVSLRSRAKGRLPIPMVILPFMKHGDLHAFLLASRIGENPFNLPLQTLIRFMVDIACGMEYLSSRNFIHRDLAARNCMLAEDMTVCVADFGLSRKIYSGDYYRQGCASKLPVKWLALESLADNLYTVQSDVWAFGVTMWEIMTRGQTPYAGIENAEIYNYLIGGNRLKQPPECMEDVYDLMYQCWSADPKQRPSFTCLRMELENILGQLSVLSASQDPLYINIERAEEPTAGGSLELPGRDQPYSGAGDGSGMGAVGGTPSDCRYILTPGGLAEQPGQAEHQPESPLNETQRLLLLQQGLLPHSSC

[15] = Protein binding in Beagle dog; type: ADME, organism-based, Canis lupus familiaris; conditions: in vivo, read-out: PB
[16] = Inhibition of PKA
[17] = biological target: Tyrosine-protein kinase Mer (Homo sapiens, UniProt Q12866); experiment: Inhibition of Mer
Sequence of Tyrosine-protein kinase Mer (Q12866 whole entry): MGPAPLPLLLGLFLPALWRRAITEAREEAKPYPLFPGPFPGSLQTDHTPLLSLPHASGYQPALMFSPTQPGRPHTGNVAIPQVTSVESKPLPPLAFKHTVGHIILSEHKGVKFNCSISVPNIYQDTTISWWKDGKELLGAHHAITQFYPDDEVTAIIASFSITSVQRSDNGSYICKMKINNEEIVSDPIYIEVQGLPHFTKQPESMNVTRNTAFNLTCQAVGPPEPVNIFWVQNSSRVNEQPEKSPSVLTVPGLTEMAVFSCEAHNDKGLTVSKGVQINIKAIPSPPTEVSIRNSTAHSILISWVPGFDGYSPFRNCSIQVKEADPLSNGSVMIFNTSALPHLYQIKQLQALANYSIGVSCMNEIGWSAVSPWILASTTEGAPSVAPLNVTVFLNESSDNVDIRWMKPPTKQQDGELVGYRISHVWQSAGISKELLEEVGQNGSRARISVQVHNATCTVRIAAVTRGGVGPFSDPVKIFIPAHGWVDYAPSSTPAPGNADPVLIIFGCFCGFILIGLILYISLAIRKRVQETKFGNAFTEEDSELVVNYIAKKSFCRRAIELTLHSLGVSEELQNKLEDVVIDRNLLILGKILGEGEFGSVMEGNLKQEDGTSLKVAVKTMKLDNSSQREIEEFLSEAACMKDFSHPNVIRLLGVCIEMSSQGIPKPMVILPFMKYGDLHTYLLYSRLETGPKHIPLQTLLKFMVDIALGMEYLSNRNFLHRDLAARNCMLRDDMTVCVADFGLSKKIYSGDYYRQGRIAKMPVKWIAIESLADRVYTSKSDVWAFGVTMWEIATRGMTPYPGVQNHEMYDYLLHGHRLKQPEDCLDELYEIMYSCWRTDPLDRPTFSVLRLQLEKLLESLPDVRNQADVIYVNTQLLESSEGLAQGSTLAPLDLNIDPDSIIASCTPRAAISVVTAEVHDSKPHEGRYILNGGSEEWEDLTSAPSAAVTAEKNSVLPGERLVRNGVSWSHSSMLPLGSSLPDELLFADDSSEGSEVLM

[18] = test system: Mus musculus; experiment: Toxicity in human GTL16 cells xenografted athymic mouse assessed as weight loss/morbidity at 50 mg/kg, po; type: organism-based; parameters: dose 50 mg/kg, route oral; conditions: in vivo
Procedure, shortened: (§2)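 GTL-16 human gastric carcinoma cells were implanted subcutaneously in athymic mice and tumors staged to about 125 mm³. The compound was then given orally once daily for 14 consecutive days. Drug exposure (Cmax, AUC0-24h) was measured at the dose levels. Toxicity was judged by weight loss or morbidity.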

[19] = Protein binding in Sprague-Dawley rat; type: ADME, organism-based; conditions: in vivo, read-out: PB
[20] = biological target: Macrophage-stimulating protein receptor (Homo sapiens, UniProt Q04912); experiment: Inhibition of Ron
[21] = biological target: Serine/threonine-protein kinase pim-1 (Homo sapiens, UniProt P11309); experiment: Inhibition of pim1
Sequence of Serine/threonine-protein kinase pim-1 (P11309 whole entry): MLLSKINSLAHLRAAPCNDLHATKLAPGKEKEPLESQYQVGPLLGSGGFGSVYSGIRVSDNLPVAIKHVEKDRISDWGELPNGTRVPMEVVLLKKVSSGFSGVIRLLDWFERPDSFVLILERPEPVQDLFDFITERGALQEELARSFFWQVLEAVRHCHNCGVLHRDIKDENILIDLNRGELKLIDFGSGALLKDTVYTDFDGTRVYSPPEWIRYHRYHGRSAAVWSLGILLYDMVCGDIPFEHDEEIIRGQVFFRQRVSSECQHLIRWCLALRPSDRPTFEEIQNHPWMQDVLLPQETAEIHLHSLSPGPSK

[22] = test system: NCI-N87; experiment: Antiproliferative activity against Met-independent human NCI-N87 cells after 72 hrs by MTS assay; type: functional, cell-based; conditions: NCI-N87, 72 h
[23] = Tmax in Beagle dog at 5 mg/kg, po; type: ADME, organism-based, Canis lupus familiaris; parameters: dose 5 mg/kg, route oral; conditions: in vivo; procedure, shortened: as §1
[24] = test system: Mus musculus; experiment: Cmax in BALB/c mouse at 10 mg/kg, po; type: ADME, organism-based; parameters: dose 10 mg/kg, route oral; conditions: in vivo; procedure, shortened: as §1
[25] = test system: Canis familiaris; experiment: Cmax in Beagle dog at 5 mg/kg, po; type: ADME, organism-based, Canis lupus familiaris; parameters: dose 5 mg/kg, route oral; conditions: in vivo; procedure, shortened: as §1
[26] = biological target: Vascular endothelial growth factor receptor 2 (Homo sapiens, UniProt P35968); experiment: Inhibition of VEGFR2
[27] = test system: Mus musculus; experiment: Toxicity in human GTL16 cells xenografted athymic mouse assessed as weight loss/morbidity at 25 mg/kg, po; type: organism-based; parameters: dose 25 mg/kg, route oral; conditions: in vivo; procedure, shortened: as §2
[28] = biological target: MAP kinase-activated protein kinase 2 (Homo sapiens, UniProt P49137); experiment: Inhibition of MK2
[29] = Cmax in human GTL16 cells xenografted athymic mouse at 50 mg/kg, po; type: ADME, organism-based; parameters: dose 50 mg/kg, route oral; conditions: in vivo; procedure, shortened: as §2
[30] = Cmax in human GTL16 cells xenografted athymic mouse at 6.25 mg/kg, po; type: ADME, organism-based; parameters: dose 6.25 mg/kg, route oral; conditions: in vivo; procedure, shortened: as §2
[31] = test system: Mus musculus; experiment: Toxicity in human GTL16 cells xenografted athymic mouse assessed as weight loss/morbidity at 6.25 mg/kg, po; type: organism-based; parameters: dose 6.25 mg/kg, route oral; conditions: in vivo; procedure, shortened: as §2
[32] = Oral bioavailability in Sprague-Dawley rat at 10 mg/kg; type: ADME, organism-based; conditions: in vivo; procedure, shortened: as §1
[33] = Clearance in Sprague-Dawley rat at 5 mg/kg, iv; type: ADME, organism-based; parameters: dose 5 mg/kg, route intravenous; conditions: in vivo; procedure, shortened: as §1
[34] = Volume of distribution at steady state in Sprague-Dawley rat at 5 mg/kg, iv; type: ADME, organism-based; parameters: dose 5 mg/kg, route intravenous; conditions: in vivo, read-out: Vdss; procedure, shortened: as §1
[35] = biological target: Aurora kinase B (Homo sapiens, UniProt Q96GD4); experiment: Inhibition of Aurora B
[36] = Clearance in BALB/c mouse at 5 mg/kg, iv; type: ADME, organism-based; parameters: dose 5 mg/kg, route intravenous; conditions: in vivo; procedure, shortened: as §1
[37] = Aqueous solubility at pH 1.0; type: physicochemical
[38] = Oral bioavailability in BALB/c mouse at 10 mg/kg; type: ADME, organism-based; conditions: in vivo; procedure, shortened: as §1
[39] = test system: Rattus norvegicus; experiment: Cmax in Sprague-Dawley rat at 10 mg/kg, po; type: ADME, organism-based; parameters: dose 10 mg/kg, route oral; conditions: in vivo; procedure, shortened: as §1
[40] = biological target: BDNF/NT-3 growth factors receptor (Homo sapiens, UniProt Q16620); experiment: Inhibition of TrkB
Sequence of BDNF/NT-3 growth factors receptor (Q16620 whole entry): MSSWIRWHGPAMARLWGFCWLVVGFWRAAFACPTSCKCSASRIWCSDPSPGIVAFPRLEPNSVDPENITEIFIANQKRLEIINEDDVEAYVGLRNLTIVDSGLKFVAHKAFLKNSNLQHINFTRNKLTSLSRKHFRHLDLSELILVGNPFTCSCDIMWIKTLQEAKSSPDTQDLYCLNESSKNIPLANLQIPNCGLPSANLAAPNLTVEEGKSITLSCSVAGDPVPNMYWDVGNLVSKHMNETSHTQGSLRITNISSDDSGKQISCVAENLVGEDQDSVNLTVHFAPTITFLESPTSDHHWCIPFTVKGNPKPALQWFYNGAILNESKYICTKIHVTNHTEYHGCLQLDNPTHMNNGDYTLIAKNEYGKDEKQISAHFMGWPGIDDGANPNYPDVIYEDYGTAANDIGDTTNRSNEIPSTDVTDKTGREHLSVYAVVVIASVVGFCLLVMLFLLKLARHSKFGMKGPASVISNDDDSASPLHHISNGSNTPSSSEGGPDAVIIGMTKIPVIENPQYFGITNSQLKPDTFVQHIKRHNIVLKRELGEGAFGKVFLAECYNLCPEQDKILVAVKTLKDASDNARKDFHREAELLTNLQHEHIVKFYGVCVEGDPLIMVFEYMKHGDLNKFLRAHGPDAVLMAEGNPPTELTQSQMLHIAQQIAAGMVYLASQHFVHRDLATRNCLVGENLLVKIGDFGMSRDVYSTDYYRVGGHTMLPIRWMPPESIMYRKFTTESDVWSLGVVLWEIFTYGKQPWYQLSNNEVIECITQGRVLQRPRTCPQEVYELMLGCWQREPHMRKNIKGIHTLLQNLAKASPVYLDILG

[41] = biological target: Mitogen-activated protein kinase 14 (Homo sapiens, UniProt Q16539); experiment: Inhibition of p38alpha
[42] = Half life in Sprague-Dawley rat at 5 mg/kg, iv; type: ADME, organism-based; parameters: dose 5 mg/kg, route intravenous; conditions: in vivo; procedure, shortened: as §1
[43] = biological target: Ephrin type-A receptor 3 (Homo sapiens, UniProt P29320); experiment: Inhibition of Epha3 by Ambit binding assay
[44] = Volume of distribution at steady state in Beagle dog at 1 mg/kg, iv; type: ADME, organism-based, Canis lupus familiaris; parameters: dose 1 mg/kg, route intravenous; conditions: in vivo, read-out: Vdss; procedure, shortened: as §1
[45] = Clearance in Beagle dog at 1 mg/kg, iv; type: ADME, organism-based, Canis lupus familiaris; parameters: dose 1 mg/kg, route intravenous; conditions: in vivo; procedure, shortened: as §1
[46] = test system: NCI-H1993; experiment: Antiproliferative activity against Met-dependent human NCI-H1993 cells after 72 hrs by MTS assay; type: functional, cell-based; conditions: NCI-H1993, 72 h
[47] = Antitumor activity in human GTL16 cells xenografted athymic mouse at 25 mg/kg, po administered once daily for 14 days; type: functional; conditions: GTL 16, 336 h, read-out: TGI
[48] = Protein binding in BALB/c mouse; type: ADME, organism-based; conditions: in vivo, read-out: PB
[49] = AUC (0 to 24 hrs) in human GTL16 cells xenografted athymic mouse at 50 mg/kg, po; type: ADME, organism-based; parameters: time < 24 hr, dose 50 mg/kg, route oral; conditions: in vivo; procedure, shortened: as §2
[50] = AUC (0 to 24 hrs) in human GTL16 cells xenografted athymic mouse at 6.25 mg/kg, po; type: ADME, organism-based; parameters: time < 24 hr, dose 6.25 mg/kg, route oral; conditions: in vivo; procedure, shortened: as §2
[51] = Antiproliferative activity against Met-driven human U87 cells after 72 hrs by MTS assay; type: functional, cell-based, U-87MG ATCC; conditions: U-87 MG
[52] = Tmax in Sprague-Dawley rat at 10 mg/kg, po; type: ADME, organism-based; parameters: dose 10 mg/kg, route oral; conditions: in vivo; procedure, shortened: as §1
[53] = Volume of distribution at steady state in BALB/c mouse at 5 mg/kg, iv; type: ADME, organism-based; parameters: dose 5 mg/kg, route intravenous; conditions: in vivo, read-out: Vdss; procedure, shortened: as §1
[54] = biological target: T1, Hepatocyte growth factor receptor; experiment: Inhibition of Met phosphorylation in human GTL16 cells after 30 mins; type: cell-based
Procedure, shortened: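 Human GTL-16 gastric carcinoma cells were incubated with compound for 30 min, then lysed. Phospho-Met protein levels in the lysates were assessed across a range of concentrations.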

[55] = Tmax in BALB/c mouse at 10 mg/kg, po; type: ADME, organism-based; parameters: dose 10 mg/kg, route oral; conditions: in vivo; procedure, shortened: as §1
[56] = Oral bioavailability in Beagle dog at 5 mg/kg; type: ADME, organism-based, Canis lupus familiaris; conditions: in vivo; procedure, shortened: as §1

T1 sequence (P08581 whole entry): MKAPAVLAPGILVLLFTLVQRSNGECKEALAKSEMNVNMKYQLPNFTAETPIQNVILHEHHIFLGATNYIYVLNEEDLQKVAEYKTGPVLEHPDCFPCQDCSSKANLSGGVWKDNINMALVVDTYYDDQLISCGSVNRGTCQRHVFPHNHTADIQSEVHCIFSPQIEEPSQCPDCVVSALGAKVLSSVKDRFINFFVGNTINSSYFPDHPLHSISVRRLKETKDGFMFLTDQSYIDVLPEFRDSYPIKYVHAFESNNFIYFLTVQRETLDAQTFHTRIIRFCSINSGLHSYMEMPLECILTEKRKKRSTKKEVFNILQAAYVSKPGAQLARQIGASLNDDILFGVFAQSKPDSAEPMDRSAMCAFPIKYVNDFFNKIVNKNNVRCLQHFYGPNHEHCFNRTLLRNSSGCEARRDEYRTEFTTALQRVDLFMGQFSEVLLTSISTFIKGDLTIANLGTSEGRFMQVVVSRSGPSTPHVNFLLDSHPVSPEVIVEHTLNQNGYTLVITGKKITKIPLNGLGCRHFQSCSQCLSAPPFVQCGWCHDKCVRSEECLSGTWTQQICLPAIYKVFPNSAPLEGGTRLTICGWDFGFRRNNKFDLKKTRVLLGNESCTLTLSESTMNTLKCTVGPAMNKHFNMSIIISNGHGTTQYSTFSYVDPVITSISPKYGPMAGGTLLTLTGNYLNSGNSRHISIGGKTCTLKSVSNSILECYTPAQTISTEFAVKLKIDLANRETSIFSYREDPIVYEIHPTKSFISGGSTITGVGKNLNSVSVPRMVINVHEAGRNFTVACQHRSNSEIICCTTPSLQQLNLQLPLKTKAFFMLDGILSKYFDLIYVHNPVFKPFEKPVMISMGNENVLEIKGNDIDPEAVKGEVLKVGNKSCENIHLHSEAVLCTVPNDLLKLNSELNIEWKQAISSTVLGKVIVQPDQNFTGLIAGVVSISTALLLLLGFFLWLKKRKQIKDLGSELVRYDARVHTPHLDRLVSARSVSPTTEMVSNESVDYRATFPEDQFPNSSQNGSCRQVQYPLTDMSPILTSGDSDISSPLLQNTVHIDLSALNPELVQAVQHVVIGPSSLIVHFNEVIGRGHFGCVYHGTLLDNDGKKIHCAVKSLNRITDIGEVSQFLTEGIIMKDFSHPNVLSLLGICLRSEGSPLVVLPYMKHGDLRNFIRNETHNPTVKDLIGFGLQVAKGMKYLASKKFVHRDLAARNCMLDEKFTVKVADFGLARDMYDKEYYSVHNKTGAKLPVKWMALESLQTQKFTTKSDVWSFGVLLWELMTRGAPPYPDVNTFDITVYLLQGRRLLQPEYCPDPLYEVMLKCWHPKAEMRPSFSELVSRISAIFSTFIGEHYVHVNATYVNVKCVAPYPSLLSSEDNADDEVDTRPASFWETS

O=C(Nc1ccc(Oc2ccnc3[nH]ccc23)c(F)c1)c1cccn(-c2ccc(F)cc2)c1=O
IC50 [1]: 60 nM

CN1CCN(Cc2c(Oc3ccc(NC(=O)c4cccn(-c5ccc(F)cc5)c4=O)cc3F)ccnc2N)CC1
IC50 [2]: 5.9 nM
IC50 [1]: 2800 nM

Nc1cc(Oc2ccc(NC(=O)c3cccn(-c4ccc(F)cc4)c3=O)cc2F)ccn1
IC50 [2]: 4.5 nM
IC50 [1]: 170 nM

Nc1nccc(Oc2ccc(NC(=O)c3cccn(-c4ccc(F)cc4)c3=O)cc2F)c1CO
IC50 [2]: 3.4 nM
IC50 [1]: 280 nM

Nc1nccc(Oc2ccc(NC(=O)c3cccn(-c4ccc(F)cc4)c3=O)cc2F)c1C#CCO
IC50 [2]: 2.7 nM
IC50 [1]: 23 nM

CCOc1ccn(-c2ccc(F)cc2)c(=O)c1C(=O)Nc1ccc(Oc2ccnc(N)c2Cl)c(F)c1 [BMS-777607]
half-life [3]: 4.9 h
IC50 [4]: 1000 nM
IC50 [2]: 3.9 nM
IC50 [5]: 290 nM
IC50 [1]: 100 nM
half-life [6]: 4.5 h
IC50 [7]: > 2000 nM
IC50 [8]: > 500 nM
IC50 [9]: > 500 nM
inhibition in vivo at 50 mg/kg [10]: 102%
IC50 [11]: > 2000 nM
IC50 [12]: > 2000 nM
inhibition in vivo at 6.25 mg/kg [13]: 66%
IC50 [14]: 4.3 nM
fraction unbound [15]: < 0.01
IC50 [16]: 550 nM
IC50 [17]: 14 nM
Activity [18]: Non-toxic
fraction unbound [19]: < 0.01
IC50 [20]: 1.8 nM
IC50 [21]: > 2000 nM
IC50 [22]: > 10000 nM
Tmax [23]: 2.3 h
Cmax [24]: 17.6 µM
Cmax [25]: 29 µM
IC50 [26]: 180 nM
Activity [27]: Non-toxic
IC50 [28]: > 2000 nM
Cmax [29]: 43.7 µM
Cmax [30]: 4.5 µM
Activity [31]: Non-toxic
bioavailability [32]: 100%
clearance [33]: 12.1 mL/min/kg
Vd [34]: 1 L/kg
IC50 [35]: 78 nM
clearance [36]: 4.4 mL/min/kg
solubility [37]: 400 µg/mL (≈ 780 µM)
bioavailability [38]: 100%
Cmax [39]: 8.7 µM
IC50 [40]: 190 nM
IC50 [41]: > 2000 nM
half-life [42]: 4.8 h
IC50 [43]: > 500 nM
Vd [44]: 0.2 L/kg
clearance [45]: 0.82 mL/min/kg
IC50 [46]: 150 nM
inhibition in vivo at 25 mg/kg [47]: 95%
fraction unbound [48]: < 0.01
AUC(0-t) at 24 h [49]: 567 µM·h
AUC(0-t) at 24 h [50]: 37 µM·h
IC50 [51]: 160 nM
Tmax [52]: 1.7 h
Vd [53]: 1.2 L/kg
IC50 [54]: 20 nM
Tmax [55]: 0.5 h
bioavailability [56]: 100%
